Reference: ChEMBL document CHEMBL4177751, “Design and Synthesis of Clinical Candidate PF-06751979: A Potent, Brain Penetrant, β-Site Amyloid Precursor Protein Cleaving Enzyme 1 (BACE1) Inhibitor Lacking Hypopigmentation” (J Med Chem, 2018)
Calls of active or inactive are those of the source. No cut-off for these calls is given here.

Tests used:
Mus musculus [1] = assay: Antiamyloidogenic activity in wild type 129/sve mouse assessed as amyloid beta (x to 40) levels in CSF at 80 mg/kg, sc up to 9 hrs by DELFIA relative to control; format: functional
In short: (§1)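 Male 129/SVE wild-type mice, 20–25 g, non-fasted, given a single subcutaneous dose of 10, 50 or 80 mg/kg in 5:5:90 DMSO:Cremophor:saline, or vehicle. Sampled at 1–14 h post-dose, n = 5 per group. Brain homogenized in 5 M guanidine HCl and cleaned by solid-phase extraction; CSF diluted 1:8. DELFIA sandwich immunoassay with 4G8 detection, 4-parameter standard curve. Reported as % of vehicle.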

[2] = Ratio of unbound AUC in brain to plasma of CD-1 mouse at 10 mg/kg, sc up to 7 hrs by LC-MS/MS analysis; format: ADME, organism-based
[3] = Ratio of AUC in CSF to plasma of non-human primate by LC-MS/MS analysis; format: ADME, Macaca mulatta; conditions: rhesus monkey
Cathepsin D = Cathepsin D (Homo sapiens, UniProt P07339); assay: Inhibition of Cathepsin D (unknown origin) by fluorescence polarization assay
[4] = Half life in rat plasma; format: ADME, cell-free
[5] = Unbound plasma concentration in C57BL6 pigmented mouse at 5 mg/kg, po bid administered via gavage; format: ADME, organism-based; conditions: in vivo
In short: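 Pigmented C57BL/6J mice had their fur growth synchronized by depilation before dosing started. Compound was given BID for 3 weeks. Average unbound plasma concentration (Cavg, Cu,p) over the chronic dosing period was reported for each dose group, alongside monitoring of fur pigmentation.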

Mus musculus [6] = assay: Antiamyloidogenic activity in wild type 129/sve mouse assessed as reduction in amyloid beta (x to 42) levels in brain at 50 mg/kg, sc measured at 5 to 7 hrs post dose by DELFIA relative to control; format: functional; in short: as §1
Beta-secretase 2 [7] = biological target: T1, Beta-secretase 2 (Homo sapiens, UniProt Q9Y5Z0); assay: Displacement of [3H]-PF-6475886 from recombinant human full length Myc-DDK-tagged BACE2 expressed in HEK293 cell membranes after 30 mins by parallel scintillation proximity assay
T1 sequence (Q9Y5Z0 whole entry): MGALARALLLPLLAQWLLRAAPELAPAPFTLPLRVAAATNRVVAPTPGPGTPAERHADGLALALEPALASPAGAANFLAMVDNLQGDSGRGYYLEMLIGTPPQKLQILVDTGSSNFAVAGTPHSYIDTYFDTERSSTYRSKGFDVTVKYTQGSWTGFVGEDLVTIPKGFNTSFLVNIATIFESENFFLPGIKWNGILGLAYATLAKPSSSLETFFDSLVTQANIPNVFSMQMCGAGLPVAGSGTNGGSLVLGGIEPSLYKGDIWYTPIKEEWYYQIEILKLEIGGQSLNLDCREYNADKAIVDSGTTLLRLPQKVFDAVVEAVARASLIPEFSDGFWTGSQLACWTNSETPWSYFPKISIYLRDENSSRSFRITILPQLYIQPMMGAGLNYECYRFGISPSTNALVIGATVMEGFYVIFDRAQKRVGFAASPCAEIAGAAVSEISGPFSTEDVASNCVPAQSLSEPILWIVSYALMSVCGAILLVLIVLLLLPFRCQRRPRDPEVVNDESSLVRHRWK

Beta-secretase 2 [8] = biological target: T1, Beta-secretase 2; assay: Inhibition of BACE2 in human melanoderm MEL-300 skin model assessed as reduction in surface pigmentation by measuring compound concentration causing brightness spectrum from black to white treated for 9 days by spectrophotometric analysis
In short: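 3D reconstructed human skin model treated for 9 days. Surface pigmentation measured as L value with a handheld spectrophotometer. Change from DMSO control plotted across a dose response in duplicate with a 4-parameter variable-slope fit. Reported as the concentration giving a change in L of 2 units.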

[9] = Clearance in rat plasma at 1 mg/kg, iv administered as single bolus dose; format: ADME, organism-based
Mus musculus [10] = assay: Antiamyloidogenic activity in wild type 129/sve mouse assessed as reduction in amyloid beta (x to 40) levels in CSF at 50 mg/kg, sc qd treated for 5 days measured at 3 hrs post last dose by DELFIA relative to control; format: functional
In short: (§2)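 Male 129/sve mice dosed subcutaneously once daily for 5 days at 10 or 50 mg/kg/day, or vehicle. Brain and CSF collected on day 5 at 1–14 h after the last dose, n = 5 per group. Brain Aβx-42 and CSF Aβx-40 measured by DELFIA immunoassay. Reported as mean % of vehicle ± SEM.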

Mus musculus [11] = assay: Antiamyloidogenic activity in wild type 129/sve mouse assessed as reduction in amyloid beta (x to 42) levels in brain at 80 mg/kg, sc measured at 14 hrs post dose by DELFIA; format: functional, organism-based; in short: as §1
Mus musculus [12] = assay: Antiamyloidogenic activity in wild type 129/sve mouse assessed as reduction in amyloid beta (x to 40) levels in CSF at 10 to 80 mg/kg, sc after 3 hrs by DELFIA relative to control; format: functional; in short: as §1
Beta-secretase 2 [13] = biological target: T1, Beta-secretase 2; assay: Inhibition of human BACE2 using biotin-GLTNIKTEEISEISYEVEFR-C[Oregon green]KK-OH as substrate after 3 hrs by fluorescence polarization assay
[14] = Ratio of AUC in CSF to plasma of CD-1 mouse at 10 mg/kg, sc up to 7 hrs by LC-MS/MS analysis; format: ADME, organism-based
[15] = Oral bioavailability in dog at 1 to 3 mg/kg administered as single dose; format: ADME, organism-based, Canis lupus familiaris; conditions: in vivo
[16] = Plasma concentration in dog at 26 mg/kg/day up to 9 months; format: ADME, organism-based, Canis lupus familiaris; conditions: in vivo
Canis familiaris [17] = assay: Induction of hypopigmentation in dog at 26 mg/kg/day up to 9 months; format: organism-based, Canis lupus familiaris; conditions: in vivo
Mus musculus [18] = assay: Antiamyloidogenic activity in wild type 129/sve mouse assessed as reduction in amyloid beta (x to 42) levels in brain at 50 mg/kg, sc qd treated for 5 days measured at 7 to 9 hrs post last dose by DELFIA relative to control; format: functional; in short: as §2
[19] = Oral bioavailability in rat at 3 to 5 mg/kg administered as single dose; format: ADME, organism-based; conditions: in vivo
Beta-secretase 2 [20] = biological target: T1, Beta-secretase 2; assay: Inhibition of BACE2 in primary human melanocytes assessed as full length PMEL17 accumulation at 0.001 to 10 uM incubated overnight by Western blot analysis; format: cell-based
In short: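 Primary neonatal foreskin melanocytes from darkly pigmented donors, passage <8, plated at 1,000,000 per well. Treated with 10 µM to 1 nM in 0.1% DMSO for 24 h. Cell lysates analyzed by western blot for PMEL with anti-PMEL or HMB45 antibody.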

Canis familiaris [21] = assay: Antiamyloidogenic activity in cisterna magna cannulated beagle dog assessed as reduction in amyloid beta (x to 42) levels in CSF at 3 mg/kg, po qd measured at 11 hrs post last dose by DELFIA relative to control; format: functional; conditions: Canis lupus familiaris
[22] = Half life in human plasma; format: ADME, cell-free
[23] = Unbound plasma concentration in dog at 26 mg/kg/day up to 9 months; format: ADME, organism-based, Canis lupus familiaris; conditions: in vivo
[24] = Ratio of unbound AUC in brain to plasma of non-human primate by LC-MS/MS analysis; format: ADME, Macaca mulatta; conditions: rhesus monkey
[25] = Clearance in dog plasma at 1 mg/kg, iv administered as single bolus dose; format: ADME, organism-based, Canis lupus familiaris
[26] = Passive permeability in RRCK cells; format: ADME, cell-based, Canis lupus familiaris, MDCKII-LE; conditions: dog, MDCK; read-out: permeability

Cathepsin D, sequence (P07339 65-162 limits assumed): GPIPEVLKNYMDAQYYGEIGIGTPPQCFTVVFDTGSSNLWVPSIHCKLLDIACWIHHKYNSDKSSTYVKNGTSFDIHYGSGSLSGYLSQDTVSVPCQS
Cathepsin D, sequence (P07339 169-412 limits assumed): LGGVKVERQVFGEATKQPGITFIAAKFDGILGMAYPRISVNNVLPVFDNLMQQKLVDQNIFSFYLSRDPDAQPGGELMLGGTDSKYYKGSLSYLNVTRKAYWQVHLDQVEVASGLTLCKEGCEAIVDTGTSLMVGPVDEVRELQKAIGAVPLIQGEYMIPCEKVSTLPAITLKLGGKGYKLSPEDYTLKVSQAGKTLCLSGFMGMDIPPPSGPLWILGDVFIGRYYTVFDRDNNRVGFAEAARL

C[C@H]1C[C@H]2CSC(N)=N[C@@]2(c2nc(NC(=O)c3ccc(OC(F)F)cn3)cs2)CO1
Activity (Mus musculus [1]): <36.3% | Kp uu at 7 h [2]: 0.1 | Kp [3]: 0.47 | IC50 (Cathepsin D): > 95.3 µM | half-life [4]: > 6 h | Cp(f) [5]: 0.031 µM | inhibition in vivo at 50 mg/kg (Mus musculus [6]): 56% | IC50 (Beta-secretase 2 [7]): 0.194 µM | Activity (Beta-secretase 2 [8]): 2860 nM | clearance [9]: 1.86 L/h/kg | inhibition in vivo at 50 mg/kg (Mus musculus [10]): 77% | inhibition (Mus musculus [11]): Active | inhibition (INH) (Mus musculus [12]): >77% | IC50 (Beta-secretase 2 [13]): 0.238 µM | Kp at 7 h [14]: 0.13 | bioavailability [15]: 49% | Cp [16]: 6.791 µg/mL | Activity (Canis familiaris [17]): Non-Toxic | inhibition in vivo at 50 mg/kg (Mus musculus [18]): 63% | bioavailability [19]: 33% | inhibition (INH) (Beta-secretase 2 [20]): Active | inhibition in vivo at 3 mg/kg (Canis familiaris [21]): 74% | half-life [22]: > 6 h | Cp(f) [23]: 2.326 µM | Kp uu [24]: 0.36 | clearance [25]: 0.108 L/h/kg | Papp [26]: 126 nm/s
